In brackets after ≈: the same amount, converted by molar mass. Activity calls are given as the source filed them. No cut-off for these calls is given here.
Experiments:
[1] = biological target: Cyclin-dependent kinase 4/cyclin D1 (Homo sapiens, UniProt P11802); experiment: Inhibition of CDK4/Cyclin D1 expressed in Sf9 cells assessed as inhibition of Rb phosphorylation
Procedure, shortened: (§1)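 CDK4/cyclin D1 or CDK2/cyclin E was purified from baculovirus-infected Sf-9 cells. The substrate was bacterial GST-Rb on glutathione-sepharose beads, with [³³P]ATP. Reactions ran 30 min at 30 °C in filter plates, were washed four times and counted. IC₅₀ (µg/mL) came from dose–response curves, as the mean of at least two determinations.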

[2] = Selectivity for CDK4/Cyclin D1 over CDK2/Cyclin E
Procedure, shortened: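 Selectivity was calculated as CDK2 IC₅₀ divided by CDK4 IC₅₀, using the Rb-phosphorylation kinase assay values.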

HCT-116 [3] = experiment: Cytotoxicity against human HCT116 cells after 3 days by MTT assay; assay type: functional, cell-based; conditions: HCT-116, 72 h
Procedure, shortened: (§2)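 Cells (PC-6 shown) were kept in RPMI 1640 with 10% FBS and plated on day 0. Compound, serially diluted in DMSO, was added on day 1 at ten concentrations. Viable cells were counted by MTT after 3 days of culture. The 50% growth-inhibition concentration was solved from 100×[(T−T₀)/(C−T₀)]=50, where T₀ is the optical density at time zero.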

[4] = biological target: Cyclin-dependent kinase 2/cyclin E1 (Homo sapiens, UniProt P24941); experiment: Inhibition of CDK2/Cyclin E expressed in Sf9 cells assessed as inhibition of Rb phosphorylation; procedure, shortened: as §1
PC-6 = experiment: Cytotoxicity against human PC6 cells after 3 days by MTT assay; assay type: functional, cell-based; conditions: PC-6, 72 h; procedure, shortened: as §2
[5] = Aqueous solubility of compound; assay type: physicochemical; conditions: water (aqueous)
HCT-116 [6] = experiment: Cell cycle arrest in human HCT116 cells assessed as accumulation at G1 phase at 60 ng/mL after 16 hrs using propidium iodide staining by flow cytometry; assay type: functional
Procedure, shortened: (§3)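 HCT116 cells were treated for 16 h with compound at concentrations in ng/mL, with DMSO as control. Cells were then collected and their DNA content was analysed by flow cytometry. The percentages of cells in G0/G1, S and G2/M were quantified.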

Mus musculus [7] = experiment: Toxicity in human HCT116 cells xenografted BALB/c mouse assessed as maximum body weight loss rate at 350 mg/kg, po qd for 4 days measured 5 days post dose; assay type: organism-based, HCT-116; parameters: dose 350 mg/kg, route oral; conditions: in vivo, 120 h
Procedure, shortened: (§4)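 HCT116 tumour cells implanted s.c. in right hind limb of male BALB/c-nu/nu mice aged 5 or 6 weeks. Dosing began once tumours averaged 80–100 mm³, with compound in 20% Captisol solution given iv or po once daily for 4 days (qdx4). Tumour volume was measured periodically by caliper and body weight was followed. Maximum inhibition of tumour volume and maximum body weight loss are reported with their day after first dose. Deaths were scored as from toxicity or from tumour, out of 5 mice.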

Mus musculus [8] = experiment: Toxicity in human HCT116 cells xenografted BALB/c mouse assessed as maximum body weight loss rate at 300 mg/kg, iv qd for 4 days measured 7 days post dose; assay type: organism-based, HCT-116; parameters: dose 300 mg/kg, route intravenous; conditions: in vivo, 168 h; procedure, shortened: as §4
HCT-116 [9] = experiment: Antitumor activity against human HCT116 cells xenografted in BALB/c mouse assessed as maximum tumor volume inhibition rate at 300 mg/kg, iv qd for 4 days measured 9 days post dose; assay type: functional; procedure, shortened: as §4
Mus musculus [10] = experiment: Toxicity in human HCT116 cells xenografted BALB/c mouse assessed as mouse mortality at 300 mg/kg, iv qd for 4 days; assay type: organism-based, HCT-116; parameters: dose 300 mg/kg, route intravenous; conditions: in vivo, 96 h
Procedure, shortened: (§5)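 HCT116 cells implanted subcutaneously in right hind limb of male BALB/c-nu/nu mice aged 5 or 6 weeks; dosing began once tumours averaged 80–100 mm³. Compound in 20% Captisol solution given iv or po once daily for 4 days (qdx4). Tumour volume measured periodically by caliper. Deaths scored as toxicity deaths/tumour deaths/mice used, n=5 per group.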

HCT-116 [11] = experiment: Antitumor activity against human HCT116 cells xenografted in BALB/c mouse assessed as tumor induced mouse death at 300 mg/kg, iv qd for 4 days; assay type: functional, organism-based; parameters: dose 300 mg/kg; procedure, shortened: as §4
HCT-116 [12] = experiment: Antitumor activity against human HCT116 cells xenografted in BALB/c mouse assessed as maximum tumor volume inhibition rate at 350 mg/kg, po qd for 4 days measured 6 days post dose; assay type: functional; procedure, shortened: as §4
HCT-116 [13] = experiment: Antitumor activity against human HCT116 cells xenografted in BALB/c mouse assessed as tumor induced mouse death at 350 mg/kg, po qd for 4 days; assay type: functional, organism-based; parameters: dose 350 mg/kg; procedure, shortened: as §4
Mus musculus [14] = experiment: Toxicity in human HCT116 cells xenografted BALB/c mouse assessed as mouse mortality at 350 mg/kg, po qd for 4 days; assay type: organism-based, HCT-116; parameters: dose 350 mg/kg, route oral; conditions: in vivo, 96 h; procedure, shortened: as §5
Mus musculus [15] = experiment: Toxicity in human HCT116 cells xenografted BALB/c mouse assessed as maximum body weight loss rate at 300 mg/kg, iv qd for 4 days measured 1 days post dose; assay type: organism-based, HCT-116; parameters: dose 300 mg/kg, route intravenous; conditions: in vivo, 24 h; procedure, shortened: as §4
HCT-116 [16] = experiment: Cell cycle arrest in human HCT116 cells assessed as accumulation at G1 phase at 50 ng/mL after 16 hrs using propidium iodide staining by flow cytometry; assay type: functional; procedure, shortened: as §3
HCT-116 [17] = experiment: Antitumor activity against human HCT116 cells xenografted in BALB/c mouse assessed as maximum tumor volume inhibition rate at 300 mg/kg, iv qd for 4 days measured 7 days post dose; assay type: functional; procedure, shortened: as §4
HCT-116 [18] = experiment: Cell cycle arrest in human HCT116 cells assessed as decrease in accumulation at G2/M phase at 100 ng/mL after 16 hrs using propidium iodide staining by flow cytometry; assay type: functional, cell-based; procedure, shortened: as §3
HCT-116 [19] = experiment: Cell cycle arrest in human HCT116 cells assessed as decrease in accumulation at S phase at 100 ng/mL after 16 hrs using propidium iodide staining by flow cytometry; assay type: functional, cell-based; procedure, shortened: as §3
HCT-116 [20] = experiment: Cell cycle arrest in human HCT116 cells assessed as accumulation at G1 phase at 100 ng/mL after 16 hrs using propidium iodide staining by flow cytometry; assay type: functional; procedure, shortened: as §3
Mus musculus [21] = experiment: Toxicity in human HCT116 cells xenografted BALB/c mouse assessed as mouse mortality at 260 mg/kg, iv qd for 4 days; assay type: organism-based, HCT-116; parameters: dose 260 mg/kg, route intravenous; conditions: in vivo, 96 h; procedure, shortened: as §5
HCT-116 [22] = experiment: Antitumor activity against human HCT116 cells xenografted in BALB/c mouse assessed as tumor induced mouse death at 260 mg/kg, iv qd for 4 days; assay type: functional, organism-based; parameters: dose 260 mg/kg; procedure, shortened: as §4
HCT-116 [23] = experiment: Antitumor activity against human HCT116 cells xenografted in BALB/c mouse assessed as maximum tumor volume inhibition rate at 260 mg/kg, iv qd for 4 days measured 5 days post dose; assay type: functional; procedure, shortened: as §4
Mus musculus [24] = experiment: Toxicity in human HCT116 cells xenografted BALB/c mouse assessed as maximum body weight loss rate at 260 mg/kg, iv qd for 4 days; assay type: organism-based, HCT-116; parameters: dose 260 mg/kg, route intravenous; conditions: in vivo, 96 h; procedure, shortened: as §4

Cyclin-dependent kinase 4/cyclin D1, sequence (P11802 whole entry): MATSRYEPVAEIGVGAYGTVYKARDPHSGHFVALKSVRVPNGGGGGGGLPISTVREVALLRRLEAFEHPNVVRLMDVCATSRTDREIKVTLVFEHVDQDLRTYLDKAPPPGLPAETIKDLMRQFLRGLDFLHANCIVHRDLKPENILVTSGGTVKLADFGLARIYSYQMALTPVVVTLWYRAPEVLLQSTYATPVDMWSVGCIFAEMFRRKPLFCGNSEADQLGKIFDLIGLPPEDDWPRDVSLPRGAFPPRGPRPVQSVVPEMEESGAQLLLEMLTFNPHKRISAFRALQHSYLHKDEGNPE
Cyclin-dependent kinase 4/cyclin D1, sequence (P24385 whole entry, further chain): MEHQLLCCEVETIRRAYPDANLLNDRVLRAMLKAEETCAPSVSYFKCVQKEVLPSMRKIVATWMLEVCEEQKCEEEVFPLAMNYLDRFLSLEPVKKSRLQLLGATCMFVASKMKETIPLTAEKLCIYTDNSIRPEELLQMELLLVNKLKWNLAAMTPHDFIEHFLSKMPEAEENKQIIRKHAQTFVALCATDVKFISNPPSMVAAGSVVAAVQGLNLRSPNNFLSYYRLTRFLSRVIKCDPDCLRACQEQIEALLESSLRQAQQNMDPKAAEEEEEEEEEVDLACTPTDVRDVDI

Row | Structure (SMILES) | IC50 [1] | Selectivity ratio [2] | IC50 (HCT-116 [3]) | IC50 [4] | IC50 (PC-6) | further results
1 | CN(CCO)Cc1ccc(/C=N/Nc2ncnc3sc(C(C)(C)C)cc23)cc1 | 70.4 nM | 10.4 | 0.169 µg/mL (≈ 0.425 µM) | 729 nM | 0.124 µg/mL (≈ 0.312 µM) | –
2 | CN1Cc2ccc(/C=N/Nc3ncnc4sc(C(C)(C)C)cc34)cc2C1 | 263 nM | 10.4 | 0.088 µg/mL (≈ 0.241 µM) | 2740 nM | 0.05 µg/mL (≈ 0.137 µM) | –
3 | CN(C)Cc1ccc(/C=N/Nc2ncnc3sc(C(C)(C)C)cc23)cc1 | 210 nM | 7.8 | 0.128 µg/mL (≈ 0.348 µM) | 1630 nM | 0.107 µg/mL (≈ 0.291 µM) | –
4 | CN(C)Cc1cccc(/C=N/Nc2ncnc3sc(C(C)(C)C)cc23)n1 | 152 nM | 25 | 0.419 µg/mL (≈ 1.14 µM) | 3800 nM | 0.381 µg/mL (≈ 1.03 µM) | solubility [5]: 44 µg/mL (≈ 119 µM)
5 | CC(C)(C)c1cc2c(N/N=C/c3ccc(CN)cc3)ncnc2s1 | 61.9 nM | 76.2 | 0.334 µg/mL (≈ 0.984 µM) | 4710 nM | 0.214 µg/mL (≈ 0.63 µM) | –
6 | COC(=O)c1ccc(/C=N/Nc2ncnc3sc(C(C)(C)C)cc23)cc1 | > 54300 nM | – | – | > 54300 nM | – | –
7 | CNCc1ccc(/C=N/Nc2ncnc3sc(C(C)(C)C)cc23)cc1 | 107 nM | 17.9 | 0.056 µg/mL (≈ 0.158 µM) | 1920 nM | 0.044 µg/mL (≈ 0.124 µM) | Activity (HCT-116 [6]): 57%; Activity (Mus musculus [7]): 16%; Activity (Mus musculus [8]): 9.7%; solubility [5]: 783 µg/mL (≈ 2220 µM); inhibition in vivo at 300 mg/kg (HCT-116 [9]): 54%; Activity (Mus musculus [10]): Non-toxic; Activity (HCT-116 [11]): Active; inhibition in vivo at 350 mg/kg (HCT-116 [12]): 57%; Activity (HCT-116 [13]): Active; Activity (Mus musculus [14]): Non-toxic
8 | CC(C)(C)c1cc2c(N/N=C/c3ccc4c(c3)CCNC4)ncnc2s1 | 104 nM | 16.8 | 0.046 µg/mL (≈ 0.126 µM) | 1750 nM | 0.049 µg/mL (≈ 0.134 µM) | Activity (Mus musculus [15]): 2.2%; Activity (HCT-116 [16]): 56%; solubility [5]: 8.5 µg/mL (≈ 23.3 µM); Activity (Mus musculus [10]): Non-toxic; Activity (HCT-116 [11]): Active; inhibition in vivo at 300 mg/kg (HCT-116 [17]): 5%
9 | CC(C)(C)c1cc2c(N/N=C/c3ccc4c(c3)CNCC4)ncnc2s1 | 93 nM | 5.3 | 0.107 µg/mL (≈ 0.293 µM) | 492 nM | 0.069 µg/mL (≈ 0.189 µM) | –
10 | CN(C)S(=O)(=O)c1ccc(/C=N/Nc2ncnc3sc(C(C)(C)C)cc23)cc1 | > 47900 nM | – | 1.42 µg/mL (≈ 3.4 µM) | 2920 nM | 2.12 µg/mL (≈ 5.08 µM) | –
11 | CN(C)Cc1cccc(/C=N/Nc2ncnc3sc(C(C)(C)C)cc23)c1 | 70.7 nM | 42.3 | 0.405 µg/mL (≈ 1.1 µM) | 2990 nM | 0.598 µg/mL (≈ 1.63 µM) | –
12 | CC(C)(C)c1cc2c(N/N=C/c3ccccc3)ncnc2s1 | 1970 nM | > 33 | – | > 64400 nM | 6.54 µg/mL (≈ 21.1 µM) | –
13 | CC(C)(C)c1cc2c(N/N=C/c3ccc(O)cc3)ncnc2s1 | > 61300 nM | – | 0.844 µg/mL (≈ 2.59 µM) | 33700 nM | > 10 µg/mL | –
14 | CC(C)(C)c1cc2c(N/N=C/c3ccc(CO)cc3)ncnc2s1 | 1170 nM | 0.7 | 0.665 µg/mL (≈ 1.95 µM) | 764 nM | 0.556 µg/mL (≈ 1.63 µM) | –
15 | CC(C)N1Cc2ccc(/C=N/Nc3ncnc4sc(C(C)(C)C)cc34)cc2C1 | 203 nM | 37.5 | 0.206 µg/mL (≈ 0.523 µM) | 7620 nM | 0.134 µg/mL (≈ 0.34 µM) | –
16 | CC(C)(C)c1cc2c(N/N=C/c3ccc(C(=O)O)cc3)ncnc2s1 | 2760 nM | 0.4 | 9.99 µg/mL (≈ 28.2 µM) | 1100 nM | 7.22 µg/mL (≈ 20.4 µM) | –
17 | CC(C)(C)c1cc2c(N/N=C/c3ccc4c(c3)CNC4)ncnc2s1 | 236 nM | 6.3 | 0.111 µg/mL (≈ 0.316 µM) | 1480 nM | 0.071 µg/mL (≈ 0.202 µM) | Activity (HCT-116 [18]): Active; Activity (HCT-116 [19]): Active; Activity (HCT-116 [20]): 62%; solubility [5]: 2.8 µg/mL (≈ 7.97 µM); Activity (Mus musculus [21]): Non-toxic; Activity (HCT-116 [22]): Active; inhibition in vivo at 260 mg/kg (HCT-116 [23]): 61%; Activity (Mus musculus [24]): < 0%

From ChEMBL document CHEMBL1153092, “Discovery of novel thieno[2,3-d]pyrimidin-4-yl hydrazone-based inhibitors of cyclin D1-CDK4: synthesis, biological evaluation and structure-activity relationships. Part 2” (Bioorg Med Chem, 2009)
